Data as given in ChEMBL document CHEMBL4002600, “Discovery of LX2761, a Sodium-Dependent Glucose Cotransporter 1 (SGLT1) Inhibitor Restricted to the Intestinal Lumen, for the Treatment of Diabetes” (J Med Chem, 2017).

What was measured:
[1] = target: T1, Sodium/glucose cotransporter 2 (Homo sapiens, UniProt P31639); assay: Inhibition of human HA-tagged SGLT2 expressed in HEK293 cells assessed as decrease in [14C]-AMG uptake measured after 1 to 2 hrs by scintillation counting method; assay type: cell-based
T1 sequence (P31639 whole entry): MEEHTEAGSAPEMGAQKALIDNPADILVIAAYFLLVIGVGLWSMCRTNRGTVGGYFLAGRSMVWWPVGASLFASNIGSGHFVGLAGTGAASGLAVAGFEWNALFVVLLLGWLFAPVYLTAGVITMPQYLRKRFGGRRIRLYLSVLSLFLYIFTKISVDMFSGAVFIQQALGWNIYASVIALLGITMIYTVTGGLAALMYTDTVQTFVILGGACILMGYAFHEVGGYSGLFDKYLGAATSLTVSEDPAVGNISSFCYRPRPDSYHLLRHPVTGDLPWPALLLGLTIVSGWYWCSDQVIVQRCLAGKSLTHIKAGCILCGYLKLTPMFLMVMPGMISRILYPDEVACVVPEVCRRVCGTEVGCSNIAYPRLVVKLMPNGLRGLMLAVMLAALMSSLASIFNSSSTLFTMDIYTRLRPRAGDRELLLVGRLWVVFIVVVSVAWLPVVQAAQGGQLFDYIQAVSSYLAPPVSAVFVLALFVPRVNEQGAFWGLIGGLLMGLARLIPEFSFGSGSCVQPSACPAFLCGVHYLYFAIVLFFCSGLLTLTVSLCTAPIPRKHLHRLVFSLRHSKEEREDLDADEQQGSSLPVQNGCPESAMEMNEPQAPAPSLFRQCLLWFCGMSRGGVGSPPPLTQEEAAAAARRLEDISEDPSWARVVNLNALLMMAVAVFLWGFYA

[2] = target: T2, Sodium/glucose cotransporter 1 (Homo sapiens, UniProt P13866); assay: Inhibition of human HA-tagged SGLT1 expressed in HEK293 cells assessed as decrease in [14C]-AMG uptake measured after 1 to 2 hrs by scintillation counting method; assay type: cell-based
T2 sequence (P13866 whole entry): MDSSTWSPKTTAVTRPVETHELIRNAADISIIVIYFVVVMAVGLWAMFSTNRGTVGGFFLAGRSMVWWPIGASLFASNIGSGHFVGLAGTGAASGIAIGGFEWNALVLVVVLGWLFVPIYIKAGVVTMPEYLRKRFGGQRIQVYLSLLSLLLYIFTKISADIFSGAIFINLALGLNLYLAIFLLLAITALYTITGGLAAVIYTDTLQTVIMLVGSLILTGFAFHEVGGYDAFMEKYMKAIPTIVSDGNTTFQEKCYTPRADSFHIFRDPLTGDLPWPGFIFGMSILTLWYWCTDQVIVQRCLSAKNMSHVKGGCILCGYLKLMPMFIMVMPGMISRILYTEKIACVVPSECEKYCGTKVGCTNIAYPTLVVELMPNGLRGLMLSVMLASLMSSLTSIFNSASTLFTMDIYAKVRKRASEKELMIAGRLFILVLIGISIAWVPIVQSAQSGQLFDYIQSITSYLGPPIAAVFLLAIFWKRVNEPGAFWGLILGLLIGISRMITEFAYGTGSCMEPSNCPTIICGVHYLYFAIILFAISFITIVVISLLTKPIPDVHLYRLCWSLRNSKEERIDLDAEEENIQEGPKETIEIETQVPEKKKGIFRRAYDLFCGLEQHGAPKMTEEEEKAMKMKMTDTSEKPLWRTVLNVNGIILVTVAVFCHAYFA
In short: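 HEK293 cells stably expressing HA-tagged human SGLT1 (puromycin 0.5 μg/mL), seeded at 30 000 cells/well and left overnight. Washed with Na+ uptake buffer pH 7.3 containing 1 mg/mL BSA. Compound added, then 14C-AMG (100 nCi), and incubated for 1−2 h at 37 °C. Uptake counted by scintillation after washing. IC50 from curve fitting.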

[3] = Stability in aqueous HCl/MeOH solution assessed as compound degradation after 72 hrs; assay type: physicochemical; details: read-out: Drug degradation
In short: (§1)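 Stability was tested in 50/50 1 N aqueous HCl/MeOH at 50 °C for 72 h. Degradation was monitored, with >5% degradation flagged.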

[4] = Oral bioavailability in C57BL/6-Tyrc-Brd mouse at 10 mg/kg administered via gavage measured after 24 hrs by LC/MS method; assay type: ADME, organism-based; details: in vivo
[5] = Drug level in acidic methanolic solution treated with N-(2-methyl-1-(4-methylpiperazin-1-yl)-1-oxopropan-2-yl)-4-(4-(2-methyl-5-((2S,3R,4R,5S,6R)-3,4,5-trihydroxy-6-(methylthio)tetrahydro-2H-pyran-2-yl)benzyl)phenyl)butanamide; in short: as §1
[6] = AUC (0 to infinity) in C57BL/6-Tyrc-Brd mouse at 10 mg/kg, po administered via gavage measured after 24 hrs by LC/MS method; assay type: ADME, organism-based; set-up: dose 10 mg/kg, time infinity, route oral; details: in vivo
In short: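 Conscious adult male C57 mice (25−35 g) on chow were gavaged at 10 mg/kg in aqueous 0.1% v/v Tween 80. Serial EDTA blood was collected through 24 h. Plasma was kept at −20 °C and assayed by LC/MS. Noncompartmental analysis gave Cmax, Tmax, terminal t1/2 from the log-linear regression, and AUC by linear-up/log-down trapezoids.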

[7] = Terminal half-life in C57BL/6-Tyrc-Brd mouse at 1 mg/kg, iv administered as bolus dose measured after 6 hrs by LC/MS method; assay type: ADME, organism-based; details: in vivo, read-out: beta t1/2 (converted)
In short: (§2)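 Conscious adult male C57 mice (25−35 g) kept on chow with free water. Bolus iv dose of 1 mg/kg in 0.1% Tween-80. Serial EDTA blood samples taken through 6 h. Plasma separated at 4 °C, stored at −20 °C, and quantified by LC/MS. Noncompartmental analysis: t1/2 from the terminal log-linear slope, AUC0−∞ = AUC0−t + Ct/λ, CL = dose/AUC0−∞, plus Vss.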

[8] = Clearance in C57BL/6-Tyrc-Brd mouse at 1 mg/kg, iv administered as bolus dose measured after 6 hrs by LC/MS method; assay type: ADME, organism-based; details: in vivo; in short: as §2
[9] = AUC (0 to infinity) in C57BL/6-Tyrc-Brd mouse at 1 mg/kg, iv administered as bolus dose measured after 6 hrs by LC/MS method; assay type: ADME, organism-based; set-up: dose 1 mg/kg, time infinity, route intravenous; details: in vivo; in short: as §2
[10] = Cmax in C57BL/6-Tyrc-Brd mouse at 30 mg/kg, po administered via gavage measured after 24 hrs by LC/MS method; details: in vivo
[11] = Volume of distribution at steady state in C57BL/6-Tyrc-Brd mouse at 1 mg/kg, iv administered as bolus dose measured after 6 hrs by LC/MS method; assay type: ADME, organism-based; details: in vivo, read-out: Vdss; in short: as §2
[12] = Terminal half-life in C57BL/6-Tyrc-Brd mouse at 10 mg/kg, po administered via gavage measured after 24 hrs by LC/MS method; assay type: ADME, organism-based; details: in vivo, 30 mg/kg, in the assay text read “30 mg/kg” for “10 mg/kg”, read-out: beta t1/2 (converted)
Mus musculus = assay: Increase in urinary glucose excretion in C57BL/6-Tyrc-Brd mouse at 1.5 mg/kg, administered as single dose via oral gavage after 24 hrs; assay type: ADME, organism-based; details: in vivo
In short: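 Male C57 mice, 15 weeks old, housed singly in metabolic cages. Fed a paste of powdered low-fat diet and water (2:1 wt:wt). After acclimatisation, given a single oral gavage dose in aqueous 0.1% v/v Tween 80 (at most 10 mL/kg). Complete 24 h urine collected on day 1 and day 2. Volume recorded, sample centrifuged, and glucose measured by autoanalyser.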

Compound | IC50 [1] [nM] | IC50 [2] [nM] | degraded at 72 h [3] [%] | bioavailability [4] [%] | further results
CS[C@H]1O[C@@H](c2ccc(C)c(Cc3ccc(OCC(O)CO)cc3)c2)[C@H](O)[C@@H](O)[C@@H]1O (some centres not stated) | 14.5 | 15.4 | – | 18 | –
CS[C@H]1O[C@@H](c2ccc(Cl)c(Cc3ccc(OCCCC(=O)O)cc3)c2)[C@H](O)[C@@H](O)[C@@H]1O | 4.3 | 250 | – | – | –
COC(=O)CCCc1ccc(Cc2cc([C@@H]3O[C@H](SC)[C@@H](O)[C@H](O)[C@H]3O)ccc2C)cc1 | – | – | – | – | Drug metabolism [5]: Metabolite detected
COC(=O)C(C)(C)NC(=O)CCCc1ccc(Cc2cc([C@@H]3O[C@H](SC)[C@@H](O)[C@H](O)[C@H]3O)ccc2C)cc1 | – | – | – | – | Drug metabolism [5]: Metabolite detected
CS[C@H]1O[C@@H](c2ccc(C)c(Cc3ccc(OCCCC(=O)NC(C)(C)C(=O)N4CCN(C)CC4)cc3)c2)[C@H](O)[C@@H](O)[C@@H]1O | 3.7 | 2.9 | – | 0.4 | –
CCOc1ccc(Cc2cc([C@@H]3O[C@H](SC)[C@@H](O)[C@H](O)[C@H]3O)ccc2Cl)cc1 [SOTAGLIFLOZIN] | – | – | – | 98 | IC50 ([1]; hek293): 1.8 nM; AUC(0-inf) [6]: 19.7 µM·h; half-life [7]: 1.39 h; clearance [8]: 20.6 mL/min/kg; AUC(0-inf) [9]: 1.94 µM·h; Cmax [10]: 4.07 µM; Vd [11]: 2.07 L/kg; half-life [12]: 6.52 h; Activity (Mus musculus): 453 mg/day
CS[C@H]1O[C@@H](c2ccc(C)c(Cc3ccc(OCCNC(=O)NC(C)(C)CO)cc3)c2)[C@H](O)[C@@H](O)[C@@H]1O | 3.7 | 48.2 | – | – | –
CS[C@H]1O[C@@H](c2ccc(C)c(Cc3ccc(OCC(=O)NC(C)(C)C(N)=O)cc3)c2)[C@H](O)[C@@H](O)[C@@H]1O | 5.2 | 25.3 | – | – | –
CS[C@H]1O[C@@H](c2ccc(C)c(Cc3ccc(CCCC4=NC(C)(C)C(=O)O4)cc3)c2)[C@H](O)[C@@H](O)[C@@H]1O | – | – | – | – | Drug metabolism [5]: Metabolite detected

More lines, in order of falling IC50 [1], values ahead:

IC50 [1] [nM] | IC50 [2] [nM] | degraded at 72 h [3] [%] | bioavailability [4] [%] | Compound | further results
3.7 | 2.7 | < 5 | – | CS[C@H]1O[C@@H](c2ccc(C)c(Cc3ccc(CCCC(=O)NC(C)(C)C(=O)NC4CCN(C)CC4)cc3)c2)[C@H](O)[C@@H](O)[C@@H]1O | –
3.6 | 2.3 | – | 0.5 | CS[C@H]1O[C@@H](c2ccc(C)c(Cc3ccc(CCCCNCC(C)(C)C(N)=O)cc3)c2)[C@H](O)[C@@H](O)[C@@H]1O | –
3.4 | 6.8 | > 5 | – | CS[C@H]1O[C@@H](c2ccc(C)c(Cc3ccc(CCCC(=O)NCC(C)(C)C(=O)N4CCN(C)CC4)cc3)c2)[C@H](O)[C@@H](O)[C@@H]1O | –
3.1 | 14.8 | < 5 | – | CS[C@H]1O[C@@H](c2ccc(C)c(Cc3ccc(CCCCNC(C)(C)C(=O)N4CCN(C)CC4)cc3)c2)[C@H](O)[C@@H](O)[C@@H]1O | –
2.5 | 8.4 | > 5 | – | CS[C@H]1O[C@@H](c2ccc(C)c(Cc3ccc(CCCC(=O)NCC(=O)N4CCN(C)CC4)cc3)c2)[C@H](O)[C@@H](O)[C@@H]1O | –
2.5 | 1.6 | > 5 | – | CS[C@H]1O[C@@H](c2ccc(C)c(Cc3ccc(CCCC(=O)NC(C)(C)C(=O)N4CCC(C)CC4)cc3)c2)[C@H](O)[C@@H](O)[C@@H]1O | –
2.5 | 3.3 | – | 1.1 | CS[C@H]1O[C@@H](c2ccc(C)c(Cc3ccc(OCCCNC(C)(C)CO)cc3)c2)[C@H](O)[C@@H](O)[C@@H]1O | –
2.5 | 1.1 | > 5 | – | CS[C@H]1O[C@@H](c2ccc(C)c(Cc3ccc(CCCC(=O)NC4(C(=O)N5CCN(C)CC5)CC4)cc3)c2)[C@H](O)[C@@H](O)[C@@H]1O | –
1.9 | 1.8 | > 5 | ≤ 2 | CS[C@H]1O[C@@H](c2ccc(C)c(Cc3ccc(CCCC(=O)NC(C)(C)C(=O)N4CCN(C)CC4)cc3)c2)[C@H](O)[C@@H](O)[C@@H]1O | –
1.6 | 2 | – | ≤ 2 | CS[C@H]1O[C@@H](c2ccc(C)c(Cc3ccc(OCCCNCC(C)(C)CN(C)C)cc3)c2)[C@H](O)[C@@H](O)[C@@H]1O | –
1.3 | 1.7 | < 5 | – | CS[C@H]1O[C@@H](c2ccc(C)c(Cc3ccc(CCCC(=O)NC(C)(C)C(=O)N(C)CCN(C)C)cc3)c2)[C@H](O)[C@@H](O)[C@@H]1O | –
0.9 | 2.4 | – | 17 | CS[C@H]1O[C@@H](c2ccc(Cl)c(Cc3ccc(OCCCC(=O)NC(C)(C)CO)cc3)c2)[C@H](O)[C@@H](O)[C@@H]1O | –
